One assay has as its system Escherichia coli. The experiment in a line: Antimicrobial activity against Escherichia coli ATCC 9637 after 24 hrs by standard microbroth dilution technique. It counts as functional, organism-based. (In general: Broth dilution looks for growth in wells or tubes with falling amounts of substance.)
The test system of a further assay is Klebsiella pneumoniae. The experiment in a line: Antimicrobial activity against Klebsiella pneumoniae ATCC 27736 after 24 hrs by standard microbroth dilution technique. It counts as functional, organism-based.
The test system of the next assay is Staphylococcus aureus. The experiment in a line: Antimicrobial activity against Staphylococcus aureus ATCC 25923 after 24 hrs by standard microbroth dilution technique. It counts as functional, organism-based.
In assay [1] the test system is Mycobacterium tuberculosis. The experiment in a line: Antitubercular activity against Mycobacterium tuberculosis H37Ra after 5 days by microplate alamar blue assay. It counts as functional. The following applies: 120 h. Put shortly:
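Microplate Alamar Blue assay on M. tuberculosis H37Ra. A log-phase culture was diluted to a final OD550 nm of 0.05 in Sauton's medium. Test compounds in DMSO were dispensed into 96-well plates, with two-fold dilutions in the initial screen.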

A further assay concerns Candida parapsilosis. In words: Antimicrobial activity against Candida parapsilosis ATCC 22019 after 48 hrs by standard microbroth dilution technique. It counts as functional. The following applies: Lodderomyces parapsilosis, ATCC 22019, 48 h.
For assay [2], the system named is Mycobacterium tuberculosis. In words: Antitubercular activity against Mycobacterium tuberculosis H37Rv after 24 hrs by agar microdilution method. It counts as functional. The method, boiled down:
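Agar microdilution on M. tuberculosis H37Rv. Two-fold compound dilutions were made in 7H10 agar with OADC. Inoculum came from L–J medium, harvested in 0.85% saline with 0.05% Tween-80. Slants were held 24 h at 37 °C, then streaked with 5×10^4 bacilli per tube and incubated at 37 °C for 30 days. MIC was the concentration giving complete colony inhibition versus medium-only control.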

The test system of a further assay is Cryptococcus neoformans. The experiment in a line: Antimicrobial activity against Cryptococcus neoformans after 72 hrs by standard microbroth dilution technique. It counts as functional.
The subject of the next assay is Pseudomonas aeruginosa. In words: Antimicrobial activity against Pseudomonas aeruginosa ATCC BAA-427 after 24 hrs by standard microbroth dilution technique. It counts as functional, organism-based.
Another assay relates to Aspergillus fumigatus. The experiment in a line: Antimicrobial activity against Aspergillus fumigatus after 72 hrs by standard microbroth dilution technique. It counts as functional.
Another assay has as its system Candida albicans. In words: Antimicrobial activity against Candida albicans ATCC 1405B after 48 hrs by standard microbroth dilution technique. It counts as functional.

≈ marks a conversion by molar mass, not a printed value. Calls of active or inactive are those of the source. No cut-off for these calls is given here.

In general, MIC refers to the lowest concentration found to suppress growth. Lower therefore signals inhibition by little substance. With `COc1ccc(/C=C2\CCCC/C(=C\c3ccc(OC)c(OC)c3)C2=O)cc1OC`, the result in the assay with Escherichia coli, in the assay with Klebsiella pneumoniae, in the assay on Staphylococcus aureus and with Pseudomonas aeruginosa was inactive. For the same compound, the MIC in [1] was more than 12.5 µg/mL; in the assay on Candida parapsilosis, more than 50 µg/mL; in assay [2], more than 12.5 µg/mL; in the assay with Cryptococcus neoformans it was more than 50 µg/mL; against Aspergillus fumigatus, more than 50 µg/mL; against Candida albicans, more than 50 µg/mL.

Regarding `O=C1/C(=C/c2ccc(OCc3ccccc3)cc2)CCC/C1=C\c1ccc(OCc2ccccc2)cc1`, the result with Escherichia coli, in the assay with Klebsiella pneumoniae, in the assay with Staphylococcus aureus and with Pseudomonas aeruginosa was inactive. Further, the MIC in assay [1] was more than 12.5 µg/mL; against Candida parapsilosis, more than 50 µg/mL; in [2], more than 12.5 µg/mL; against Cryptococcus neoformans it was more than 50 µg/mL; against Aspergillus fumigatus it was more than 50 µg/mL; in the assay on Candida albicans, more than 50 µg/mL.

`OC1/C(=C/c2ccc(Br)cc2)CCC/C1=C\c1ccc(Br)cc1` (configuration not stated): the outcome with Escherichia coli, with Klebsiella pneumoniae, in the assay with Staphylococcus aureus and in the assay with Pseudomonas aeruginosa was inactive. Moreover, the MIC in assay [1] was more than 12.5 µg/mL; in the assay with Candida parapsilosis, more than 50 µg/mL; in assay [2], 12.5 µg/mL (≈ 28.8 µM); in the assay on Cryptococcus neoformans it was more than 50 µg/mL; in the assay with Aspergillus fumigatus it was more than 50 µg/mL; with Candida albicans it was more than 50 µg/mL.

Consider `O=C1/C(=C/c2ccc3ccccc3c2)CCC/C1=C\c1ccc2ccccc2c1`, for which the result in the assay with Escherichia coli, in the assay on Klebsiella pneumoniae, with Staphylococcus aureus and in the assay on Pseudomonas aeruginosa was inactive. Moreover, the MIC in assay [1] is more than 12.5 µg/mL; in the assay with Candida parapsilosis, more than 50 µg/mL; in [2], more than 12.5 µg/mL; against Cryptococcus neoformans, more than 50 µg/mL; in the assay with Aspergillus fumigatus, more than 50 µg/mL; against Candida albicans, more than 50 µg/mL.

In assay [2], `CC[C@@H](CO)NCCN[C@@H](CC)CO` [ETHAMBUTOL] had an MIC of 3.25 µg/mL (≈ 15.9 µM).

On to `O=C1/C(=C/c2ccc(F)cc2)CCC/C1=C\c1ccc(F)cc1`, for which the outcome with Escherichia coli, in the assay with Klebsiella pneumoniae, in the assay on Staphylococcus aureus and in the assay with Pseudomonas aeruginosa was inactive. The MIC in [1] is 12.5 µg/mL (≈ 40.3 µM); in the assay with Candida parapsilosis, more than 50 µg/mL; in [2], more than 12.5 µg/mL; against Cryptococcus neoformans, more than 50 µg/mL; in the assay on Aspergillus fumigatus, more than 50 µg/mL; against Candida albicans, more than 50 µg/mL.

In the case of `O=C1/C(=C/c2ccc(Cl)cc2)CCCC/C1=C\c1ccc(Cl)cc1`, the result in the assay on Escherichia coli, in the assay on Klebsiella pneumoniae, in the assay with Staphylococcus aureus and in the assay on Pseudomonas aeruginosa was inactive. Also, the MIC is more than 12.5 µg/mL in [1]; more than 50 µg/mL against Candida parapsilosis; more than 12.5 µg/mL in assay [2]; more than 50 µg/mL against Cryptococcus neoformans; more than 50 µg/mL in the assay on Aspergillus fumigatus; more than 50 µg/mL against Candida albicans.

Turning to `O=C1/C(=C/c2ccc(Br)cc2)CCCC/C1=C\c1ccc(Br)cc1`, the outcome with Escherichia coli, in the assay with Klebsiella pneumoniae, in the assay on Staphylococcus aureus and with Pseudomonas aeruginosa was inactive. Besides, the MIC in [1] is more than 12.5 µg/mL; in the assay with Candida parapsilosis, more than 50 µg/mL; in [2] it was more than 12.5 µg/mL; against Cryptococcus neoformans, more than 50 µg/mL; against Aspergillus fumigatus it was more than 50 µg/mL; in the assay with Candida albicans it was more than 50 µg/mL.

Turning to `O=C1CCCCC1C(O)c1ccc([N+](=O)[O-])cc1` (configuration not stated), the outcome with Escherichia coli, in the assay on Klebsiella pneumoniae, with Staphylococcus aureus and in the assay with Pseudomonas aeruginosa was inactive. Moreover, the MIC in assay [1] was more than 12.5 µg/mL; in the assay on Candida parapsilosis, more than 50 µg/mL; in assay [2], 12.5 µg/mL (≈ 50.1 µM); in the assay with Cryptococcus neoformans, more than 50 µg/mL; with Aspergillus fumigatus, more than 50 µg/mL; against Candida albicans, more than 50 µg/mL.

In the case of `O=C1CCCCC1C(O)c1ccc(Br)cc1` (configuration not stated), the result in the assay on Escherichia coli, with Klebsiella pneumoniae, with Staphylococcus aureus and in the assay on Pseudomonas aeruginosa was inactive. Also, the MIC in [1] was more than 12.5 µg/mL; with Candida parapsilosis it was more than 50 µg/mL; in assay [2], 12.5 µg/mL (≈ 44.1 µM); against Cryptococcus neoformans, more than 50 µg/mL; against Aspergillus fumigatus, more than 50 µg/mL; with Candida albicans, more than 50 µg/mL.

`COc1cc(/C=C2\CCC/C(=C\c3cc(OC)c(OC)c(OC)c3)C2=O)cc(OC)c1OC`: the outcome in the assay with Escherichia coli, in the assay with Klebsiella pneumoniae, with Staphylococcus aureus and in the assay with Pseudomonas aeruginosa was inactive. The MIC in assay [1] is more than 12.5 µg/mL; against Candida parapsilosis, more than 50 µg/mL; in assay [2], more than 12.5 µg/mL; with Cryptococcus neoformans, more than 50 µg/mL; against Aspergillus fumigatus, more than 50 µg/mL; in the assay with Candida albicans, more than 50 µg/mL.

`NNC(=O)c1ccncc1` [ISONIAZID]: in assay [2], it took 0.75 µg/mL (≈ 5.47 µM) to inhibit growth (MIC).

For `O=C1CCCCC1C(O)c1ccccc1[N+](=O)[O-]` (configuration not stated), the result in the assay on Escherichia coli, with Klebsiella pneumoniae, in the assay on Staphylococcus aureus and in the assay with Pseudomonas aeruginosa was inactive. The MIC is more than 12.5 µg/mL in assay [1]; more than 50 µg/mL against Candida parapsilosis; more than 12.5 µg/mL in [2]; more than 50 µg/mL with Cryptococcus neoformans; more than 50 µg/mL against Aspergillus fumigatus; more than 50 µg/mL with Candida albicans.

For the compound `O=[N+]([O-])c1ccc(/C=C2\CCC/C(=C\c3ccc([N+](=O)[O-])cc3)C2O)cc1`, the outcome in the assay on Escherichia coli, in the assay on Klebsiella pneumoniae, with Staphylococcus aureus and in the assay on Pseudomonas aeruginosa was inactive. The MIC was more than 12.5 µg/mL in [1]; more than 50 µg/mL in the assay with Candida parapsilosis; more than 12.5 µg/mL in assay [2]; more than 50 µg/mL against Cryptococcus neoformans; more than 50 µg/mL against Aspergillus fumigatus; more than 50 µg/mL in the assay on Candida albicans.

As to `COc1ccc(/C=C2\CC/C(=C\c3ccc(OC)c(OC)c3)C2=O)cc1OC`, the outcome with Escherichia coli, in the assay with Klebsiella pneumoniae, with Staphylococcus aureus and in the assay on Pseudomonas aeruginosa was inactive. Besides, the MIC in [1] was more than 12.5 µg/mL; in the assay on Candida parapsilosis, more than 50 µg/mL; in assay [2], more than 12.5 µg/mL; with Cryptococcus neoformans, more than 50 µg/mL; with Aspergillus fumigatus, more than 50 µg/mL; in the assay on Candida albicans, more than 50 µg/mL.

For `O=C1/C(=C/c2ccc([N+](=O)[O-])cc2)CCC/C1=C\c1ccc([N+](=O)[O-])cc1`, the outcome with Escherichia coli, with Klebsiella pneumoniae, in the assay with Staphylococcus aureus and in the assay with Pseudomonas aeruginosa was inactive. Also, the MIC was 3.12 µg/mL (≈ 8.56 µM) in [1]; more than 50 µg/mL against Candida parapsilosis; 12.5 µg/mL (≈ 34.3 µM) in assay [2]; more than 50 µg/mL in the assay on Cryptococcus neoformans; more than 50 µg/mL in the assay with Aspergillus fumigatus; more than 50 µg/mL against Candida albicans.

With `O=C1/C(=C/c2ccccc2)CCC/C1=C\c1ccccc1` [2,6-DIBENZYLIDENECYCLOHEXANONE], the result in the assay on Escherichia coli, with Klebsiella pneumoniae, in the assay on Staphylococcus aureus and in the assay with Pseudomonas aeruginosa was inactive. Besides, the MIC was more than 12.5 µg/mL in assay [1]; more than 50 µg/mL in the assay with Candida parapsilosis; 6.25 µg/mL (≈ 22.8 µM) in assay [2]; more than 50 µg/mL in the assay on Cryptococcus neoformans; more than 50 µg/mL against Aspergillus fumigatus; more than 50 µg/mL with Candida albicans.

With `COc1ccc(/C=C2\CCCC/C(=C\c3ccc(OC)cc3)C2=O)cc1`, the outcome in the assay with Escherichia coli, in the assay on Klebsiella pneumoniae, with Staphylococcus aureus and in the assay on Pseudomonas aeruginosa was inactive. Further, the MIC in assay [1] was 6.25 µg/mL (≈ 17.9 µM); against Candida parapsilosis it was more than 50 µg/mL; in assay [2], more than 12.5 µg/mL; with Cryptococcus neoformans, more than 50 µg/mL; against Aspergillus fumigatus, more than 50 µg/mL; with Candida albicans, more than 50 µg/mL.

As to `COc1ccc(/C=C2\CCC/C(=C\c3ccc(OC)c(OC)c3)C2=O)cc1OC`, the result with Escherichia coli, with Klebsiella pneumoniae, with Staphylococcus aureus and with Pseudomonas aeruginosa was inactive. The MIC in assay [1] was more than 12.5 µg/mL; with Candida parapsilosis, more than 50 µg/mL; in assay [2], more than 12.5 µg/mL; against Cryptococcus neoformans, more than 50 µg/mL; with Aspergillus fumigatus, more than 50 µg/mL; with Candida albicans it was more than 50 µg/mL.

On to `O=C1/C(=C/c2ccc(Cl)cc2)CCC/C1=C\c1ccc(Cl)cc1`, for which the result in the assay on Escherichia coli, with Klebsiella pneumoniae, in the assay on Staphylococcus aureus and in the assay on Pseudomonas aeruginosa was inactive. Further, the MIC in assay [1] was more than 12.5 µg/mL; in the assay on Candida parapsilosis it was more than 50 µg/mL; in assay [2], more than 12.5 µg/mL; in the assay on Cryptococcus neoformans, more than 50 µg/mL; in the assay with Aspergillus fumigatus, more than 50 µg/mL; in the assay on Candida albicans it was more than 50 µg/mL.

The record behind these values is ChEMBL document CHEMBL1137715, “A facile synthesis of alpha,alpha'-(EE)-bis(benzylidene)-cycloalkanones and their antitubercular evaluations” (2009).
